Screens as filed in PubChem BioAssay.
MEKK2wt PB1 HTS – modulators of MEK5 binding to wildtype MEKK2, primary screen, biochemical, multiplex bead flow cytometry, Alexa488-MEK5. Mitogen-activated protein kinase kinase kinase 2 (Homo sapiens), Q9Y2U5. Alexa488-MEK5 binding to MEKK2 WT; actives lie on both sides. binding response (% of control), % at 10 µM. actives 1.1% (n = 290,000); in the data active means binding response below about 67% or above about 130%; inconclusive means no clear call, values can overlap the other calls; inactive means in between
UBC13 polyUb – UBC13 polyubiquitin chain formation inhibitors, primary screen, biochemical, TR-FRET, uHTS. Ubiquitin-conjugating enzyme E2 N (Homo sapiens), P61088. inhibition, % at 20 µM. actives 0.47% (n = 330,000); in the data active means inhibition above about 45%, passing the limit was not always enough; inconclusive means no clear call, values can overlap the other calls
Apaf-1 inh – inhibitors of human Apaf-1 apoptosome, primary screen, biochemical, DEVD-Rh110 fluorescence, uHTS. Apoptotic protease-activating factor 1 (Homo sapiens), O14727. actives 0.71% (n = 330,000). reconstituted apoptosome caspase-3 activity. AID 489030, 2010. inhibition, % at 20 µM; active means inhibition of at least 40% at 20 µM
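Assay system – apoptosome proteins · Medium – Hepes buffer, pH 7.5 · Also added – cytochrome c with DEVD-Rh110 · Timing – 30 min compound preincubation, 50 min activation, room temperature · Detection – Rh110 fluorescence, excitation 480 nm, emission 540 nm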
MEKK2mut PB1 HTS – MEK5 binding signal on mutant MEKK2 PB1, primary screen, biochemical, multiplex bead flow cytometry, Alexa488-MEK5. actives 0.35% (n = 290,000). Alexa488-MEK5 binding to MEKK2 mutant. percent response, % at 10 µM; in the data active means percent response above about 24%, passing the limit was not always enough
MEKK3 PB1 HTS – modulators of MEKK3-MEK5 PB1 binding, primary screen, biochemical, wildtype MEKK3, multiplex bead flow cytometry, Alexa488-MEK5; Mitogen-activated protein kinase kinase kinase 3 (Homo sapiens), Q99759; bead-based flow cytometry, Alexa488-MEK5 binding to MEKK3; actives lie on both sides; 0 = blocked by unlabeled MEK5, 100 = vehicle; binding response (% of control), % at 10 µM; actives 1.4% (n = 290,000);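 active means binding response more than 3 SD above or below the average of its plate-row segment, actives on both sides; inconclusive means wells at one plate position flagged as instrument error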;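 further: Alexa488 bead fluorescence after subtracting the streptavidin-only scavenger bead signal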
Casp3 counter – CASP3 inhibitor validation, counterassay for project on UBE2N polyubiquitination blockers, biochemical, one dose; shares compounds with UBC13 polyUb; inhibition, % at 20 µM; Recombinant caspase-3, Caspase-Glo 3/7 luminescence, 60 min; AID 488856, 2010; actives 4% (n = 1,400);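 active means mean inhibition across replicates above about 26%, limit read from the data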
UBC13 conf – UBC13 polyubiquitination inhibitors, single-point retest, confirmation, biochemical, TR-FRET, single concentration | shares compounds with UBC13 polyUb | inhibition, % at 10 µM | actives 68% (n = 1,400); in the data active means inhibition above about 45%; inconclusive means no clear call, values can overlap the other calls
Numbers stand for hits. The list is not random: actives were taken first. Their share in the collection is about 2.9%.

For CCN(CC)CCNC(=O)c1cc2c(=O)n(C)c3ccccc3c2s1 the results were MEKK2wt PB1 HTS inactive, UBC13 polyUb 55.2, Apaf-1 inh inactive, MEKK2mut PB1 HTS inactive, MEKK3 PB1 HTS inactive, Casp3 counter inactive and UBC13 conf 62.4.
`Oc1cccc(/C=N/N=C/c2cccc(O)c2O)c1O` gave MEKK2wt PB1 HTS inactive, UBC13 polyUb inactive, Apaf-1 inh inactive, MEKK2mut PB1 HTS inactive and MEKK3 PB1 HTS inactive.
`O=C(CCCCCNC(=O)N1CCn2c1nc1ccccc12)NCCc1ccccc1` gave MEKK2wt PB1 HTS inactive, UBC13 polyUb inactive, Apaf-1 inh inactive, MEKK2mut PB1 HTS inactive and MEKK3 PB1 HTS inactive.
Screening O=C(CCCCCN1C(=O)c2ccccc2C1=O)Nc1ccc(S(=O)(=O)N2CCCCC2)cc1 returned MEKK2wt PB1 HTS inactive, UBC13 polyUb 99.5, Apaf-1 inh inactive, MEKK2mut PB1 HTS inactive, MEKK3 PB1 HTS inactive, Casp3 counter inactive and UBC13 conf 112.0.
`Cc1ccc(/C=C/c2onc(C)c2S(=O)(=O)N2CCC(C(=O)N3CCCCC3)CC2)cc1` gave MEKK2wt PB1 HTS inactive, UBC13 polyUb inactive, Apaf-1 inh inactive, MEKK2mut PB1 HTS inactive and MEKK3 PB1 HTS inactive.
Screening CC1(C)CC(=O)C2=C(C1)NC1=C(C(=O)c3ccccc31)C2c1ccc(Cl)cc1 (centres undefined) returned MEKK2wt PB1 HTS inactive, UBC13 polyUb 50, Apaf-1 inh inactive, MEKK2mut PB1 HTS inactive, MEKK3 PB1 HTS inactive, Casp3 counter inactive and UBC13 conf 56.
N#CC1=C(N)Oc2n[nH]c(-c3cccs3)c2C1c1ccncc1 (centres undefined) was read as MEKK2wt PB1 HTS inactive, UBC13 polyUb inactive, Apaf-1 inh inactive, MEKK2mut PB1 HTS inactive and MEKK3 PB1 HTS inactive.
`NS(=O)(=O)c1ccc(CCNC(=O)C2CCN(c3ncnc4c3nc3n4CCCCC3)CC2)cc1` gave MEKK2wt PB1 HTS inactive, UBC13 polyUb 55.3, Apaf-1 inh inactive, MEKK2mut PB1 HTS inactive, MEKK3 PB1 HTS inactive, Casp3 counter inactive and UBC13 conf 59.0.
Screening O=C(Nc1cccc(F)c1)c1cc(S(=O)(=O)NCCC2=CCCCC2)ccc1F returned MEKK2wt PB1 HTS inactive, UBC13 polyUb 48, Apaf-1 inh inactive, MEKK2mut PB1 HTS inactive, MEKK3 PB1 HTS inactive, Casp3 counter inactive and UBC13 conf inactive.
Screening CCN(CC)CCN(C(=O)c1ccc2c(c1)OCCO2)c1nc2c(Cl)cccc2s1 returned MEKK2wt PB1 HTS inactive, UBC13 polyUb inactive, Apaf-1 inh inactive, MEKK2mut PB1 HTS inactive and MEKK3 PB1 HTS inactive.
C/C(=N\NC(=O)CSCc1ccc([N+](=O)[O-])cc1)c1ccccc1 was read as MEKK2wt PB1 HTS inactive, UBC13 polyUb 91, Apaf-1 inh inactive, MEKK2mut PB1 HTS inactive, MEKK3 PB1 HTS inactive, Casp3 counter inactive and UBC13 conf 109.
Screening O=C(Nc1ccc(S(=O)(=O)N2CCOCC2)cc1)C1CCCCC1 returned MEKK2wt PB1 HTS inactive, UBC13 polyUb inactive, Apaf-1 inh inactive, MEKK2mut PB1 HTS inactive and MEKK3 PB1 HTS inactive.
`CCC(=O)OCCCCCCOc1ccc(C(=O)O)cc1` gave MEKK2wt PB1 HTS inactive, UBC13 polyUb inactive, Apaf-1 inh inactive, MEKK2mut PB1 HTS inactive and MEKK3 PB1 HTS inactive.
O=C(OC1C[C@@H]2CC3C[C@H](C1)N2CC3=O)c1c[nH]c2ccccc12 (some centres undefined) was read as MEKK2wt PB1 HTS inactive, MEKK2mut PB1 HTS inactive and MEKK3 PB1 HTS inactive.
Screening C/C(=N\NC(=O)CSCc1ccc([N+](=O)[O-])cc1)c1ccccc1O returned MEKK2wt PB1 HTS inactive, UBC13 polyUb 84, Apaf-1 inh inactive, MEKK2mut PB1 HTS inactive, MEKK3 PB1 HTS inactive, Casp3 counter inactive and UBC13 conf 95.
